# Laboratory results from ChEMBL document CHEMBL1828575, “Design, synthesis and antiproliferative activities of biarylolefins based on polyhydroxylated and carbohydrate scaffolds” (Eur J Med Chem, 2011).
# Activity calls are given as the source filed them. The rule behind the calls is not given here.
# Legend:
# [1] = tested on: MCF7; experiment: Cytotoxicity against human MCF7 cells at 10^-6 M after 72 hrs by MTS assay; format: functional; settings: MCF7, 72 h, read-out: GI
# [2] = Antiproliferative activity against human MDA231 cells after 72 hrs by MTS assay; format: functional, cell-based; settings: MDA-MB-231, 72 h
# In short: (§1)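 Cell lines grown in RPMI with 10% fetal calf serum plus penicillin, streptomycin and fungizone under 5% CO2. Compounds in DMSO (1% final; controls got DMSO alone) were added 24 h after plating. After 72 h exposure, MTS was added for 3 h at 37 °C and A490 read. Inhibition = (1 − OD treated/OD control)×100, in triplicate. IC50s came from separate duplicate dose-response experiments.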
# [3] = Cytotoxicity against human MDA231 cells at 10^-5 M after 72 hrs by MTS assay; format: functional; settings: MDA-MB-231, 72 h, read-out: GI
# In short: (§2)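 Preliminary screen at 10^-5 and 10^-6 M. Cells were grown in RPMI with 10% fetal calf serum plus penicillin, streptomycin and fungizone under 5% CO₂, plated in 96-well plates, and dosed 24 h later from DMSO stocks (1% DMSO final, same in controls). After 72 h, MTS was added for 3 h at 37 °C and absorbance read at 490 nm. Inhibition was calculated as (1 − OD treated/OD control) × 100, in triplicate.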
# [4] = tested on: A549; experiment: Cytotoxicity against human A549 cells at 10^-5 M after 72 hrs by MTS assay; format: functional; settings: A549, 72 h, read-out: GI
# In short: (§3)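 Cells grown in RPMI with 10% fetal calf serum, penicillin, streptomycin and fungizone under 5% CO₂. Plated in 96-well plates and dosed 24 h later with compound in DMSO (1% final DMSO; controls got DMSO alone). After 72 h, MTS was added for 3 h at 37 °C and A490 read. Inhibition = (1 − OD treated/OD control) × 100, in triplicate.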
# [5] = tested on: HCT-15; experiment: Antiproliferative activity against human HCT15 cells after 72 hrs by MTS assay; format: functional, cell-based; settings: HCT-15, 72 h; in short: as §1
# [6] = organism: Ovis aries; experiment: Inhibition of sheep brain tubulin polymerization at 10 uM
# In short: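 Microtubule protein from sheep brain, purified by two assembly/disassembly cycles (37 °C/0 °C), in 100 mM MES pH 6.6, 1 mM EGTA, 0.5 mM MgCl₂. Compounds in DMSO were tested at a single concentration, with incubation at 37 °C for 10 min and then 0 °C for 5 min before measuring assembly rate, following a modified Guénard protocol.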
# [7] = tested on: MIA PaCa-2; experiment: Cytotoxicity against human MIAPaCa2 cells at 10^-5 M after 72 hrs by MTS assay; format: functional; settings: MIA PaCa-2, 72 h, read-out: GI
# [8] = tested on: SF-268; experiment: Cytotoxicity against human SF268 cells at 10^-5 M after 72 hrs by MTS assay; format: functional; settings: SF-268, 72 h, read-out: GI; in short: as §2
# [9] = tested on: SK-OV-3; experiment: Cytotoxicity against human SKOV3 cells at 10^-5 M after 72 hrs by MTS assay; format: functional; settings: SK-OV-3, 72 h, read-out: GI; in short: as §2
# [10] = tested on: PC-3; experiment: Cytotoxicity against human PC3 cells at 10^-5 M after 72 hrs by MTS assay; format: functional; settings: PC-3, 72 h, read-out: GI; in short: as §2
# [11] = tested on: HCT-116; experiment: Cytotoxicity against human HCT116 cells at 10^-5 M after 72 hrs by MTS assay; format: functional; settings: HCT-116, 72 h, read-out: GI; in short: as §3
# [12] = tested on: HT-29; experiment: Cytotoxicity against human HT-29 cells at 10^-5 M after 72 hrs by MTS assay; format: functional; settings: HT-29, 72 h, read-out: GI; in short: as §3
# [13] = tested on: MCF7; experiment: Cytotoxicity against human MCF7 cells at 10^-5 M after 72 hrs by MTS assay; format: functional; settings: MCF7, 72 h, read-out: GI
# [14] = tested on: HL-60; experiment: Cytotoxicity against human HL60 cells at 10^-6 M after 72 hrs by MTS assay; format: functional; settings: HL-60, 72 h, read-out: GI; in short: as §3
# [15] = tested on: K562; experiment: Cytotoxicity against human K562 cells at 10^-6 M after 72 hrs by MTS assay; format: functional; settings: K562, 72 h, read-out: GI; in short: as §3
# [16] = Cytotoxicity against human HL60R cells at 10^-5 M after 72 hrs by MTS assay; format: functional, HL-60; settings: read-out: GI; in short: as §3
# [17] = tested on: MIA PaCa-2; experiment: Cytotoxicity against human MIAPaCa2 cells at 10^-6 M after 72 hrs by MTS assay; format: functional; settings: MIA PaCa-2, 72 h, read-out: GI
# [18] = tested on: SK-OV-3; experiment: Antiproliferative activity against human SKOV3 cells after 72 hrs by MTS assay; format: functional, cell-based; settings: SK-OV-3, 72 h; in short: as §1
# [19] = tested on: SF-268; experiment: Cytotoxicity against human SF268 cells at 10^-6 M after 72 hrs by MTS assay; format: functional; settings: SF-268, 72 h, read-out: GI; in short: as §2
# [20] = tested on: HCT-116; experiment: Cytotoxicity against human HCT116 cells at 10^-6 M after 72 hrs by MTS assay; format: functional; settings: HCT-116, 72 h, read-out: GI; in short: as §3
# [21] = tested on: K562; experiment: Antiproliferative activity against human K562 cells after 72 hrs by MTS assay; format: functional, cell-based; settings: K562, 72 h; in short: as §1
# [22] = Cytotoxicity against human HL60R cells at 10^-6 M after 72 hrs by MTS assay; format: functional; settings: read-out: GI; in short: as §3
# [23] = tested on: A549; experiment: Cytotoxicity against human A549 cells at 10^-6 M after 72 hrs by MTS assay; format: functional; settings: A549, 72 h, read-out: GI; in short: as §3
# [24] = tested on: K562; experiment: Cytotoxicity against human K562 cells at 10^-5 M after 72 hrs by MTS assay; format: functional; settings: K562, 72 h, read-out: GI; in short: as §3
# [25] = tested on: HT-29; experiment: Cytotoxicity against human HT-29 cells at 10^-6 M after 72 hrs by MTS assay; format: functional; settings: HT-29, 72 h, read-out: GI; in short: as §3
# [26] = tested on: SF-268; experiment: Antiproliferative activity against human SF268 cells after 72 hrs by MTS assay; format: functional, cell-based; settings: SF-268, 72 h; in short: as §1
# [27] = tested on: PC-3; experiment: Antiproliferative activity against human PC3 cells after 72 hrs by MTS assay; format: functional, cell-based; settings: PC-3, 72 h; in short: as §1
# [28] = Cytotoxicity against human MDA231 cells at 10^-6 M after 72 hrs by MTS assay; format: functional; settings: MDA-MB-231, 72 h, read-out: GI; in short: as §2
# [29] = Antiproliferative activity against human HL60R cells after 72 hrs by MTS assay; format: functional, cell-based
# [30] = tested on: HL-60; experiment: Cytotoxicity against human HL60 cells at 10^-5 M after 72 hrs by MTS assay; format: functional; settings: HL-60, 72 h, read-out: GI; in short: as §3
# [31] = tested on: HL-60; experiment: Antiproliferative activity against human HL60 cells after 72 hrs by MTS assay; format: functional, cell-based; settings: HL-60, 72 h; in short: as §1
# [32] = tested on: OVCAR-8; experiment: Antiproliferative activity against human OVCAR8 cells after 72 hrs by MTS assay; format: functional, cell-based; settings: OVCAR-8, 72 h; in short: as §1
# [33] = tested on: OVCAR-8; experiment: Cytotoxicity against human OVCAR8 cells at 10^-5 M after 72 hrs by MTS assay; format: functional; settings: OVCAR-8, 72 h, read-out: GI; in short: as §2
# [34] = tested on: PC-3; experiment: Cytotoxicity against human PC3 cells at 10^-6 M after 72 hrs by MTS assay; format: functional; settings: PC-3, 72 h, read-out: GI; in short: as §2
# [35] = tested on: HCT-15; experiment: Cytotoxicity against human HCT15 cells at 10^-6 M after 72 hrs by MTS assay; format: functional; settings: HCT-15, 72 h, read-out: GI; in short: as §3
# [36] = tested on: OVCAR-8; experiment: Cytotoxicity against human OVCAR8 cells at 10^-6 M after 72 hrs by MTS assay; format: functional; settings: OVCAR-8, 72 h, read-out: GI; in short: as §2
# [37] = tested on: SK-OV-3; experiment: Cytotoxicity against human SKOV3 cells at 10^-6 M after 72 hrs by MTS assay; format: functional; settings: SK-OV-3, 72 h, read-out: GI; in short: as §2
# [38] = tested on: HCT-15; experiment: Cytotoxicity against human HCT15 cells at 10^-5 M after 72 hrs by MTS assay; format: functional; settings: HCT-15, 72 h, read-out: GI; in short: as §3
SMILES,inhibition of growth at 1 µM [1],inhibition of growth at 10 µM [3],inhibition of growth at 10 µM [4],tubulin polymerization inhibition call (active/not active) [6],inhibition of growth at 10 µM [7],inhibition of growth at 10 µM [8],inhibition of growth at 10 µM [9],inhibition of growth at 10 µM [10],inhibition of growth at 10 µM [11],inhibition of growth at 10 µM [12],inhibition of growth at 10 µM [13],inhibition of growth at 1 µM [14],inhibition of growth at 1 µM [15],inhibition of growth at 10 µM [16],inhibition of growth at 1 µM [17],inhibition of growth at 1 µM [19],inhibition of growth at 1 µM [20],inhibition of growth at 1 µM [22],inhibition of growth at 1 µM [23],inhibition of growth at 10 µM [24],also measured
COc1cc(C(=C(CO)CO)c2ccc3ccccc3c2)cc(OC)c1OC,8%,88%,67%,inactive,54%,85%,64%,75%,68%,71%,51%,17%,24%,89%,0%,14%,0%,11%,3%,83%,IC50 [2]: 810 nM; IC50 [5]: 390 nM; IC50 [18]: 6.84 µM; IC50 [21]: 170 nM; inhibition of growth at 1 µM [25]: 0%; IC50 [26]: 1250 nM; IC50 [27]: 760 nM; inhibition of growth at 1 µM [28]: 5%; IC50 [29]: 1680 nM; inhibition of growth at 10 µM [30]: 75%; IC50 [31]: 780 nM; IC50 [32]: 4.47 µM; inhibition of growth at 10 µM [33]: 67%; inhibition of growth at 1 µM [34]: 10%; inhibition of growth at 1 µM [35]: 19%; inhibition of growth at 1 µM [36]: 0%; inhibition of growth at 1 µM [37]: 5%; inhibition of growth at 10 µM [38]: 82%
COc1ccc(C(=C(COC(C)=O)COC(C)=O)c2cc(OC)c(OC)c(OC)c2)cc1O,5%,75%,67%,inactive,51%,71%,84%,78%,59%,63%,34%,15%,25%,90%,0%,16%,0%,1%,1%,78%,IC50 [2]: 1030 nM; IC50 [5]: 680 nM; IC50 [18]: 0.07 µM; IC50 [21]: 180 nM; inhibition of growth at 1 µM [25]: 0%; IC50 [26]: 970 nM; IC50 [27]: 270 nM; inhibition of growth at 1 µM [28]: 0%; IC50 [29]: 2720 nM; inhibition of growth at 10 µM [30]: 74%; IC50 [31]: 680 nM; IC50 [32]: 1.9 µM; inhibition of growth at 10 µM [33]: 94%; inhibition of growth at 1 µM [34]: 14%; inhibition of growth at 1 µM [35]: 18%; inhibition of growth at 1 µM [36]: 0%; inhibition of growth at 1 µM [37]: 71%; inhibition of growth at 10 µM [38]: 77%
COc1cc(C(=C(COC(C)=O)COC(C)=O)c2ccc3c(c2)OCO3)cc(OC)c1OC,0%,17%,12%,inactive,0%,20%,7%,13%,0%,0%,11%,17%,5%,24%,0%,24%,0%,9%,0%,26%,inhibition of growth at 1 µM [25]: 0%; inhibition of growth at 1 µM [28]: 0%; inhibition of growth at 10 µM [30]: 30%; inhibition of growth at 10 µM [33]: 0%; inhibition of growth at 1 µM [34]: 3%; inhibition of growth at 1 µM [35]: 9%; inhibition of growth at 1 µM [36]: 0%; inhibition of growth at 1 µM [37]: 3%; inhibition of growth at 10 µM [38]: 22%
